This is a sample that favours compounds with a hit; in the whole collection about 4.1% have one here.
MPTP inh: blocks calcium-induced mitochondrial swelling | isolated mouse mitochondria, Ca2+ swelling absorbance, 30 min | inhibition, % at 10 µM | 360,000 tested, 1.4% active;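 active means inhibition of 50% or more, scaled per plate between neutral and stimulator controls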
SMARCA2 activ: activators of SMARCA2 function; 370,000 tested, 1% active; activation, % at 9.1 µM; AID 652017; MG213 cells, MMTV-luciferase reporter, dexamethasone, overnight; in the data active means activation above about 7.8%
MC4R antagonist: human MC4R antagonism in cAMP assay | P32245 | MC4R-expressing cells, MTII-stimulated cAMP, LANCE TR-FRET | inhibition, % at 6.5 µM | 360,000 tested, 0.48% active;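 active means inhibition above its plate's cutoff, the mean of tested wells on that plate plus 3 SD, cut at about 29% in these data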
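system = U2OS cells with stable human MC4R expression | also added = Melanotan II challenge after compound preincubation | dosing = one concentration, 6.5 µM nominal | incubation = compound 30 min, challenge 1 h, detection 1 h | measured by = TR-FRET with Eu-cAMP and labeled anti-cAMP, 671 nm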
MC4R barr agon: agonists of human melanocortin 4 receptor (MC4R) beta-arrestin. P32245. U2OS MC4R beta-arrestin complementation, luminescence; percent of melanotan II response, DMSO zero. activation, % at 8.9 µM. 360,000 tested, 0.98% active. AID 540308;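 active means activation above a per-plate cutoff, the mean activation of sample wells on that plate plus 3 SD, cut at about 8% in these data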
ATG4B inh: ATG4B (human) cysteine protease inhibition | Q9Y4P1 | ATG4B cleavage of LC3-PLA2, NBD-HPC fluorescence, 1 h | inhibition, % at 8.33 µM | 340,000 tested, 0.51% active; in the data active means inhibition above about 40%
Target sequence (Q9Y4P1 whole entry, looked up): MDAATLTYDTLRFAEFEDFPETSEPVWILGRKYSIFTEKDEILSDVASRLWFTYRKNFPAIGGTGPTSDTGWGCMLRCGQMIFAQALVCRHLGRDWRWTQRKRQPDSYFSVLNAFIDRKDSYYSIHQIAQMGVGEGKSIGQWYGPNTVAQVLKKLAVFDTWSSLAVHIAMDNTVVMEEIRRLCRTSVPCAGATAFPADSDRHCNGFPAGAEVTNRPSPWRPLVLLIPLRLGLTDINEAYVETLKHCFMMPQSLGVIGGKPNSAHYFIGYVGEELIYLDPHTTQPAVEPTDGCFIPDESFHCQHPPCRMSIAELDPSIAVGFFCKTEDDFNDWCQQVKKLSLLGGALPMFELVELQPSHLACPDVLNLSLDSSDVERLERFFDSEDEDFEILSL
Each line names hits and unclear results; the compound was inactive in the other large screens.

COc1ccc(C(=O)c2sc3nc(-c4ccc(OC)cc4)ccc3c2N)cc1	MC4R barr agon 9.2
CCOC(=O)/C(=N\Nc1ccc(OC)cc1)c1csc(Nc2ccccc2)n1	SMARCA2 activ 7.8
N#CCC(=O)N/N=C/c1cn(Cc2ccc(Cl)cc2Cl)c2ccccc12	MC4R barr agon 17
Cc1nc2ncnn2c(C)c1CCC(=O)N1CCc2ccccc2C1	SMARCA2 activ 7.9
Cc1ccsc1C(=O)NNC(=O)C1C2C=CC(C2)C1C(=O)O (stereo not given)	SMARCA2 activ 9.0
Cc1ccc(NC(=O)C2CCN(c3nnc(-n4cccc4)s3)CC2)cc1C	none (no result: MPTP inh, MC4R antagonist, MC4R barr agon, ATG4B inh)
Cc1ccc(-n2ccc(=O)c(-c3ccnc(SCc4cccc(Cl)c4)n3)n2)cc1	MC4R barr agon 8.6
CC(C)C[C@@H]1COc2cc(Br)ccc2S(=O)(=O)N1Cc1cn(CCC2OCCCO2)nn1	none (no result: MPTP inh, MC4R antagonist, MC4R barr agon, ATG4B inh)
CN(C)CCCN(C(=O)c1ccc(S(=O)(=O)N2CCc3ccccc3C2)cc1)c1nc2ccc(F)cc2s1	MC4R barr agon 17
O=C(c1ccoc1)N1CCN(c2cc(-c3ccncc3)nc3cc(-c4cccc(Cl)c4)nn23)CC1	MC4R barr agon 8.8 (no result: ATG4B inh)
Cc1ccc(S(=O)(=O)NN(Cc2ccccc2)Cc2ccccc2)cc1	MC4R barr agon 8.8 (no result: ATG4B inh)
Cc1ccccc1CN1CCCCC(NC(=O)c2ccc(-c3ccccc3)cc2)C1=O (stereo not given)	none (no result: MPTP inh, MC4R antagonist, MC4R barr agon, ATG4B inh)
COc1ccc(C(=O)C(=O)N2CCN(C(=O)c3ccccc3C(F)(F)F)CC2)cc1OC	none (no result: MPTP inh, MC4R antagonist, MC4R barr agon, ATG4B inh)
CCc1cccc(NS(=O)(=O)c2ccc(-n3cccn3)cc2)c1	MC4R barr agon 8.3
CC(C)NC(=O)c1ccc2c3n(nc2c1)-c1ccc(Cl)cc1CO3	none
O=C(CN1CCC(C(O)(c2ccccc2)c2ccccc2)CC1)Nc1cc(Cl)ccc1Cl	MC4R antagonist 32
O=c1[nH]c2ccccc2c2ccc(Cl)cc12	MC4R barr agon 8.5
Clc1ccc(CN2CCN(N=Cc3ccncc3)CC2)cc1	none (no result: MPTP inh, MC4R antagonist, MC4R barr agon, ATG4B inh)
CN1CCN(CCCNC(=O)c2ccc(/C=C3\Sc4ccccc4N(Cc4ccccc4F)C3=O)cc2)CC1	MC4R barr agon 8.9
CN(C)CCN(C(=O)c1ccc(S(=O)(=O)N(C)c2ccccc2)cc1)c1nc2ccc(Cl)cc2s1	SMARCA2 activ 14
CCc1ccc(Nc2ccc(C(=O)O)cc2[N+](=O)[O-])cc1	none
O=c1[nH]c(/C=C/c2ccccc2[N+](=O)[O-])nc2ccccc12	MC4R barr agon 8.8
C[C@@H]1/C=C/CC(=O)N2[C@H](CC(=O)N[C@@H]1c1ccccc1)C[C@@H](C)[C@H]2c1ccccc1	none (no result: MPTP inh, MC4R antagonist, MC4R barr agon, ATG4B inh)
Cc1ccc2nc(N(CCCN(C)C)C(=O)c3ccc(S(=O)(=O)N4CCc5ccccc5C4)cc3)sc2c1	MC4R barr agon 8.7
C[C@H]1CN([C@@H](C)CO)C(=O)CCCn2cc(nn2)CO[C@@H]1CN(C)S(=O)(=O)c1cn(C)cn1	none (no result: MPTP inh, MC4R antagonist, MC4R barr agon, ATG4B inh)
O=C(NCCN1CCN(c2ccccc2)CC1)Nc1ccc(Cl)cc1	MC4R barr agon 9.2
CC(C)N(Cc1ccccc1)C(=O)C1CCCN(c2ncnc3c2nc2n3CCCCC2)C1 (stereo not given)	none
O=C1C=CC(=O)N1c1ccc2c(c1)Cc1cc(F)ccc1-2	MC4R antagonist 32
O=S(=O)(Nc1cccc(Cl)c1)c1ccc(-n2cccn2)cc1	none
COC(=O)C(C(=O)OC)C(c1ccccc1)C(C(=O)c1ccccc1)[N+](=O)[O-] (stereo not given)	none
Nc1c(C(=O)NCC2CCCO2)sc2nc3c(c(-c4ccco4)c12)CC/C3=C\c1ccco1 (stereo not given)	ATG4B inh 49
COC(=O)[C@]12CCCCC=C1N(Cc1ccc(OC)cc1)C(=O)[C@@H]2CC(=O)NCCCCc1ccccc1	none (no result: MPTP inh, MC4R antagonist, MC4R barr agon, ATG4B inh)
Clc1ccc(-c2csc(N/N=C/c3ccco3)n2)cc1	none
C#CCOCCOCCOCCNc1nc(N2CCN(C(=O)CCCCCCCCCCNC(=O)[C@@H](CCSC)n3cc(CCO)nn3)CC2)nc(N2CCN(C(=O)CCCCCCCCCCNC(=O)[C@H]([C@@H](C)CC)n3cc(CCCCN=C(N)N)nn3)CC2)n1	MC4R antagonist 41 (no result: SMARCA2 activ)
CCOc1ccc(-c2nnc(SCC(=O)Nc3ccc4c(c3)c3ccccc3n4CC)n2N)cc1	MC4R barr agon 30
CC(Sc1ccsc1[N+](=O)[O-])C(=O)NCc1ccccc1 (stereo not given)	none (no result: MPTP inh, MC4R antagonist, MC4R barr agon, ATG4B inh)
O=C(CCN1CCN(c2ccccc2)CC1)Nc1cccc(Br)c1	MC4R barr agon 8.6
CS(=O)(=O)c1nc(-c2ccccc2)cc(-c2ccccc2)c1C#N	MC4R antagonist 30 (no result: SMARCA2 activ)
COc1cccc(-c2cnc3c(NC(C)=O)cc(-c4ccc(C(=O)NC5CC5)cc4)cn23)c1	MC4R barr agon 8.8 (no result: ATG4B inh)
Cn1c(SCC(=O)N2CCc3ccccc3C2)nnc1-c1ccncc1	none
COC(=O)c1sc(NC(=O)CSc2nnnn2-c2cccc(OC)c2)nc1C	MC4R barr agon 8.7
CCOC(=O)N/N=C/c1cn(Cc2ccc(Cl)cc2)c2ccccc12	MC4R barr agon 8.8
Cc1cccc(Cn2cc(COC(=O)N(C)Cc3ccccc3)nn2)c1	none (no result: MPTP inh, MC4R antagonist, MC4R barr agon, ATG4B inh)
CCCCCOc1ccc(/C=N/NC(=O)CSc2nnc(-c3ccc(OC)cc3)n2-c2ccc(C)cc2)cc1	none (no result: MPTP inh, MC4R antagonist, MC4R barr agon, ATG4B inh)
Cc1ccc(NS(=O)(=O)c2ccc(-n3cccn3)cc2)cc1C	MC4R barr agon 9.4
CN(C)CCCN(C(=O)c1ccc2c(c1)CCCC2)c1nc2cc3c(cc2s1)OCO3	MC4R barr agon 8.6
CC(C)C(=O)N1CCC(Oc2cccnc2)CC1	none (no result: MPTP inh, MC4R antagonist, MC4R barr agon, ATG4B inh)
Cc1nc(NC(=O)C2CC2)sc1C(=O)Nc1ccccc1	none
O=c1cc(-c2ccccc2)oc2ccc(Br)cc12	SMARCA2 activ 7.8
C=CCc1ccc(OCC(O)COc2ccc(CC=C)cc2OC)c(OC)c1	MC4R barr agon 8.7
O=c1cc(-c2ccccc2)oc2ccc(Cl)cc12	none
Cc1oc2c(C)c(O)ccc2c(=O)c1-c1cnn(-c2ccccc2)c1	MC4R barr agon 29
COC(=O)[C@]1(Cc2ccccc2)NC=C(C(=O)c2ccccc2)[C@@H]1c1cccs1	none (no result: MPTP inh, MC4R antagonist, MC4R barr agon, ATG4B inh)
CCCCN1CC(O)=C(c2nc(-c3ccc(Br)cc3)cs2)C1=N	none
CCC(C)(C)C1CCC(=NNC(=S)Nc2cccnc2)CC1 (stereo not given)	none
CC(=O)Nc1ccc2c(c1)Cc1cc(N3C(=O)C=CC3=O)ccc1-2	none
COc1cccc(C(=O)O/N=C(\N)c2ccc([N+](=O)[O-])cc2)c1OC	MC4R barr agon 8.6
O=C(c1ccccc1)N1CCC(c2nc(-c3ccc(S(=O)(=O)N4CCOCC4)cc3)no2)CC1	none
CN(CC(=O)NCc1ccc(F)cc1)CC(=O)Nc1ccc(Cl)c(C(F)(F)F)c1	MC4R barr agon 9.0
